From ChEMBL document CHEMBL4196172 (J Med Chem, 2018)
pIC50: −log10 of the molar value. Activity calls are given as the source filed them. The calls are words filed in the database; no cut-off is given here.

Key:
[1] = biological target: cGMP-specific 3',5'-cyclic phosphodiesterase (Homo sapiens, UniProt O76074); test: Inhibition of human PDE5A1 catalytic domain (535 to 860 residues) expressed in Escherichia coli BL21 using 3H-cGMP as substrate after 15 mins by liquid scintillation counting
Rattus norvegicus [2] = test: Anti-hypertensive activity in MCT-induced pulmonary hypertension Wistar rat model assessed as mean pulmonary artery pressure at 10 mg/kg, po administered for 3 weeks (reference value: 52.55 mmHg); assay type: functional
In short: (§1)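 PAH was induced in rats by monocrotaline (MCT) injection and confirmed after 3 weeks against an untreated control group. Treated groups received oral dosing and were compared with the MCT model group. Read-outs were mean pulmonary artery pressure, right ventricle hypertrophy index, and small pulmonary artery wall thickness as % of external diameter. Data are mean ± S.E.M., n = 6-9/group.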

[3] = Apparent clearance in rat liver microsomes at 0.5 uM; assay type: ADME, microsome; details: read-out: CLH(app)
[4] = biological target: 3',5'-cyclic-AMP phosphodiesterase 4D (Homo sapiens, UniProt Q08499); test: Inhibition of PDE4D2 catalytic domain (86 to 413 residues) (unknown origin) expressed in Escherichia coli BL21 using 3H-cAMP as substrate after 15 mins by liquid scintillation counting
[5] = biological target: Voltage-gated inwardly rectifying potassium channel KCNH2 (Homo sapiens, UniProt Q12809); test: Inhibition of human ERG expressed in CHO cells by automated patch clamp assay; assay type: cell-based
[6] = Intrinsic clearance in rat liver microsomes at 0.5 uM; assay type: ADME, microsome
Cytochrome P450 3A4 = Cytochrome P450 3A4 (Homo sapiens, UniProt P08684); test: Inhibition of CYP3A4 in human liver microsomes in presence of NADPH; assay type: ADME
Rattus norvegicus [7] = test: Anti-hypertensive activity in MCT-induced pulmonary hypertension Wistar rat model assessed as reduction in wall thickness percentage at 1.25 mg/kg, po administered for 3 weeks; assay type: functional, organism-based; in short: as §1
[8] = biological target: cGMP-dependent 3',5'-cyclic phosphodiesterase (Homo sapiens, UniProt O00408); test: Inhibition of PDE2A catalytic domain (580 to 919 residues) (unknown origin) expressed in Escherichia coli BL21 using 3H-cGMP as substrate after 15 mins by liquid scintillation counting
Mus musculus = test: Acute toxicity in KM mouse up to 1.5 g/kg, po administered as single dose measured after 14 days; assay type: organism-based; details: in vivo, 1500 mg/kg, 336 h
[9] = biological target: cAMP and cAMP-inhibited cGMP 3',5'-cyclic phosphodiesterase 10A (Homo sapiens, UniProt Q9Y233); test: Inhibition of PDE10A catalytic domain (449 to 770 residues) (unknown origin) expressed in Escherichia coli BL21 using 3H-cAMP as substrate after 15 mins by liquid scintillation counting
Cytochrome P450 1A2 = biological target: T1, Cytochrome P450 1A2 (Homo sapiens, UniProt P05177); test: Inhibition of CYP1A2 in human liver microsomes in presence of NADPH; assay type: ADME
T1 sequence (P05177 whole entry): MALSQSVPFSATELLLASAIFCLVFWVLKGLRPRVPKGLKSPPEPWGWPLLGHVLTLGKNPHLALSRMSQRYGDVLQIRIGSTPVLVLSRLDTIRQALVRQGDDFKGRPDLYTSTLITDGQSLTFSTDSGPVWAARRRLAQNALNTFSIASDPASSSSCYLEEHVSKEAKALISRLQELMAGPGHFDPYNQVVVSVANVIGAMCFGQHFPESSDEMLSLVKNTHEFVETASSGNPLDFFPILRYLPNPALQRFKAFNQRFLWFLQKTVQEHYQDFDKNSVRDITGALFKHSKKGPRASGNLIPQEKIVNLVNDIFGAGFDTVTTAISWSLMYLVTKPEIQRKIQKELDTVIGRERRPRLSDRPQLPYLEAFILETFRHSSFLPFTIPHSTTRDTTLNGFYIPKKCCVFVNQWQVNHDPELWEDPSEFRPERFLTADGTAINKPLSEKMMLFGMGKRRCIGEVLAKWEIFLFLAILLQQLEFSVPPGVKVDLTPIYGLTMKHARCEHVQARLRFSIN

[10] = biological target: Dual 3',5'-cyclic-AMP and -GMP phosphodiesterase 11A (Homo sapiens, UniProt Q9HCR9); test: Inhibition of PDE11A catalytic domain (588 to 911 residues) (unknown origin) expressed in Escherichia coli BL21 using 3H-cAMP as substrate after 15 mins by liquid scintillation counting
Cytochrome P450 2C9 = Cytochrome P450 2C9 (Homo sapiens, UniProt P11712); test: Inhibition of CYP2C9 in human liver microsomes in presence of NADPH; assay type: ADME
[11] = Protein binding in human plasma at 1 uM after 4 hrs by LC/MS/MS analysis; assay type: ADME, cell-free; details: read-out: PPB (converted)
[12] = Metabolic stability in rat liver microsomes assessed as stability rate constant at 0.5 uM; assay type: ADME, microsome
Rattus norvegicus [13] = test: Anti-hypertensive activity in MCT-induced pulmonary hypertension Wistar rat model assessed as mean pulmonary artery pressure at 1.25 mg/kg, po administered for 3 weeks (reference value: 52.55 mmHg); assay type: functional; in short: as §1
[14] = biological target: Cone cGMP-specific 3',5'-cyclic phosphodiesterase subunit alpha' (Homo sapiens, UniProt P51160); test: Inhibition of PDE6C catalytic domain (1 to 858 residues) (unknown origin) expressed in Escherichia coli BL21 using 3H-cGMP as substrate after 15 mins by liquid scintillation counting
Rattus norvegicus [15] = test: Anti-hypertensive activity in MCT-induced pulmonary hypertension Wistar rat model assessed as reduction in RVHI at 1.25 mg/kg, po administered for 3 weeks; assay type: functional, organism-based; in short: as §1
Cytochrome P450 2B6 = biological target: T2, Cytochrome P450 2B6 (Homo sapiens, UniProt P20813); test: Inhibition of CYP2B6 in human liver microsomes in presence of NADPH; assay type: ADME
T2 sequence (P20813 whole entry): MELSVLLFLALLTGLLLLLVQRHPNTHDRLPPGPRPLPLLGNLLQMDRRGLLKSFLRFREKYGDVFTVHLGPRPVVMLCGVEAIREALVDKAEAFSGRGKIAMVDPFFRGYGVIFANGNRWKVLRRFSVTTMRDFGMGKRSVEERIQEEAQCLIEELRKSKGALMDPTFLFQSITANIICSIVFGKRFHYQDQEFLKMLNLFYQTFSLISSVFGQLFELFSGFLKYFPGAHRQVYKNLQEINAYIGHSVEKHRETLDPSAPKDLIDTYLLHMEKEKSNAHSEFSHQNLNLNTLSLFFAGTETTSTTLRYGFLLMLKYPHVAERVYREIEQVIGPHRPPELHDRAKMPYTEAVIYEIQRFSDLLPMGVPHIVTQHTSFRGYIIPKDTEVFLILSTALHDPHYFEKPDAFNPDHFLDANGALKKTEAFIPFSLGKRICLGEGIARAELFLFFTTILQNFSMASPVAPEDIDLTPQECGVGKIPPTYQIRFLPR

[16] = Half life in rat liver microsomes at 0.5 uM; assay type: ADME, microsome
Homo sapiens = organism: Homo sapiens; test: Selectivity ratio of IC50 for PDE11A catalytic domain (588 to 911 residues) (unknown origin) to IC50 for human PDE5A1 catalytic domain (535 to 860 residues)
Rattus norvegicus [17] = test: Anti-hypertensive activity in MCT-induced pulmonary hypertension Wistar rat model assessed as reduction in wall thickness percentage at 10 mg/kg, po administered for 3 weeks; assay type: functional, organism-based; in short: as §1
Rattus norvegicus [18] = test: Anti-hypertensive activity in MCT-induced pulmonary hypertension Wistar rat model assessed as reduction in RVHI at 10 mg/kg, po administered for 3 weeks; assay type: functional, organism-based; in short: as §1
[19] = Hepatic extraction ratio in rat liver microsomes at 0.5 uM; assay type: ADME, microsome; details: read-out: ERH

Chain of cAMP and cAMP-inhibited cGMP 3',5'-cyclic phosphodiesterase 10A (Q9Y233 whole entry, the tested form may be a part): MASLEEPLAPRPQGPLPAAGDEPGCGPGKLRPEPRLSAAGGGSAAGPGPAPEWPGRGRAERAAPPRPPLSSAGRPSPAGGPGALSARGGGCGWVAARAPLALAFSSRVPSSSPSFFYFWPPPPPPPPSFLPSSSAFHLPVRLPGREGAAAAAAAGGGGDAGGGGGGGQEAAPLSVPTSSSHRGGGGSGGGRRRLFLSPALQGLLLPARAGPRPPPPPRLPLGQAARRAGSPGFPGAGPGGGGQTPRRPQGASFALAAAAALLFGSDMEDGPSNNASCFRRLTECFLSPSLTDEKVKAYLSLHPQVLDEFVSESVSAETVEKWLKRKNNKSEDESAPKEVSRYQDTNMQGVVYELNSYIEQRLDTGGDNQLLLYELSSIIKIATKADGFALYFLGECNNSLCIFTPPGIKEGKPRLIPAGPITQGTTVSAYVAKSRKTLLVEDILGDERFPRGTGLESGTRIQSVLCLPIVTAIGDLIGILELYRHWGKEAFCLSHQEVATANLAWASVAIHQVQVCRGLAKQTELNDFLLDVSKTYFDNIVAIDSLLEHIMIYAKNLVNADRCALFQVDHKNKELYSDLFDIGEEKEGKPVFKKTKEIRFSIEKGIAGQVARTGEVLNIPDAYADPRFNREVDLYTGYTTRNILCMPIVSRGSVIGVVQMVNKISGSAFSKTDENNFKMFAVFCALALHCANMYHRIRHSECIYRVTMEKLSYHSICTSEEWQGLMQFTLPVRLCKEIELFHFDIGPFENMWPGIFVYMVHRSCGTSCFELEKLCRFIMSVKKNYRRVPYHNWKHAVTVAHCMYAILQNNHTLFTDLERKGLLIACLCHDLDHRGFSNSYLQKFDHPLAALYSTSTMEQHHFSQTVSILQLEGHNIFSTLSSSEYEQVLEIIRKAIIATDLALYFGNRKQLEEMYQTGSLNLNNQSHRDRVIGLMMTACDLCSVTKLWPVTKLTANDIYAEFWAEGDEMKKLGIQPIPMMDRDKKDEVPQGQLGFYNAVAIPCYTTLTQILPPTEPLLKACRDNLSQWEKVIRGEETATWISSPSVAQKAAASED
Chain of 3',5'-cyclic-AMP phosphodiesterase 4D (Q08499 whole entry, the tested form may be a part): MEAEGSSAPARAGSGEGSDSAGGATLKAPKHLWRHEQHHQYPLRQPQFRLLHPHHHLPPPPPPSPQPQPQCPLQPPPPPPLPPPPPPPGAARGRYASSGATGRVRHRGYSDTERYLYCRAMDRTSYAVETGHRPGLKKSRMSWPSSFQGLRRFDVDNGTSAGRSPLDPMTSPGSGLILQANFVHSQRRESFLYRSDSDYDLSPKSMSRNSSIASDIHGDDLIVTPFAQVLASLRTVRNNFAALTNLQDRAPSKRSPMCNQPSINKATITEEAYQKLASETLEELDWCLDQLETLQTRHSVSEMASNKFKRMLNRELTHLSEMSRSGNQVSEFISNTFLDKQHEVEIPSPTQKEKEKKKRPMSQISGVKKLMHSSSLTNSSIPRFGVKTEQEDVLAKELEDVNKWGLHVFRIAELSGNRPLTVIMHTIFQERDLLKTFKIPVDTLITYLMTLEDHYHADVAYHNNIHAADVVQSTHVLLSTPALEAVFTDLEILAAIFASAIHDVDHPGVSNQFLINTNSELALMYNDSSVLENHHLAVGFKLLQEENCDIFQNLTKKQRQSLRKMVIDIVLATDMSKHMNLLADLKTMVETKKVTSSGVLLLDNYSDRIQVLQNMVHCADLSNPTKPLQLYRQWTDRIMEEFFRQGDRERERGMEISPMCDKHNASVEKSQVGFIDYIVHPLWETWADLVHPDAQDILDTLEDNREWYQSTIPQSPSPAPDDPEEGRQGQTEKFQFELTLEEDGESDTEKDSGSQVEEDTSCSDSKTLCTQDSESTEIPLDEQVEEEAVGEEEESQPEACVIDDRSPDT
Chain of Dual 3',5'-cyclic-AMP and -GMP phosphodiesterase 11A (Q9HCR9 whole entry, the tested form may be a part): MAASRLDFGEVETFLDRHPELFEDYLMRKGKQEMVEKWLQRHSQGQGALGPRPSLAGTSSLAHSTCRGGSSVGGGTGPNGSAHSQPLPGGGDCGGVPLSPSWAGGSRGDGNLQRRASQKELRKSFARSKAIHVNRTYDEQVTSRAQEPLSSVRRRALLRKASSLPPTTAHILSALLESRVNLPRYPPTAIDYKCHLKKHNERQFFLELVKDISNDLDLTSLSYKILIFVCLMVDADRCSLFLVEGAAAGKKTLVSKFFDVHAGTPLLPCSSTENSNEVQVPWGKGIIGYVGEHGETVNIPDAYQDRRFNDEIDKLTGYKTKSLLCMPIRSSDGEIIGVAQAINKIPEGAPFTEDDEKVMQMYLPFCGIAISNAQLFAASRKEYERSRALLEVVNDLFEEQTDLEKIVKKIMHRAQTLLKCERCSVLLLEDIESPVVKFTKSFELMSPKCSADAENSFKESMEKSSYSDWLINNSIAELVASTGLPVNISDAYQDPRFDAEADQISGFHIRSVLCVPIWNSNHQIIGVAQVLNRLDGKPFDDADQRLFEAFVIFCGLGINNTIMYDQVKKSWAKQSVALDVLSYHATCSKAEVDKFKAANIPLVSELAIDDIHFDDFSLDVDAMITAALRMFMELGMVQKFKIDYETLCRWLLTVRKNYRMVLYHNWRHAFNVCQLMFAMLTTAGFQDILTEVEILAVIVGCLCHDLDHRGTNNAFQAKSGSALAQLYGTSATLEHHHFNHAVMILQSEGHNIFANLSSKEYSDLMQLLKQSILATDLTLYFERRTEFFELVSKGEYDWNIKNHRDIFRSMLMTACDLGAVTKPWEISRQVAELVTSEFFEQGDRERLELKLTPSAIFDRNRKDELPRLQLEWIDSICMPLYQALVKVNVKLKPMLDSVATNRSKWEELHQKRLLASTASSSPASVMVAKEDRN
Chain of Cytochrome P450 2C9 (P11712 whole entry): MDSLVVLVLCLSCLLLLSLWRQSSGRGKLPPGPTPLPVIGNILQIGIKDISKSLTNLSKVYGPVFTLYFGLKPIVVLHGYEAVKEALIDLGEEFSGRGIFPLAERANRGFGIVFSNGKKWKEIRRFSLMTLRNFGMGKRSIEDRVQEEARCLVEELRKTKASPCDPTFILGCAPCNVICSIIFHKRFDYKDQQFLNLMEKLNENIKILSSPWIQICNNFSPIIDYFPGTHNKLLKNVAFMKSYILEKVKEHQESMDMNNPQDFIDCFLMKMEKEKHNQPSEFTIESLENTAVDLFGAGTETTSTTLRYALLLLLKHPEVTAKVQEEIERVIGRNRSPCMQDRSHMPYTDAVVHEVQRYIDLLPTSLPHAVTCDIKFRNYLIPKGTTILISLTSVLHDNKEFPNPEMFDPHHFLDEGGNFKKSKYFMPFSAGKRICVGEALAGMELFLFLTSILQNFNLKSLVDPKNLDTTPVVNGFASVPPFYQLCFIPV
Chain of Voltage-gated inwardly rectifying potassium channel KCNH2 (Q12809 whole entry): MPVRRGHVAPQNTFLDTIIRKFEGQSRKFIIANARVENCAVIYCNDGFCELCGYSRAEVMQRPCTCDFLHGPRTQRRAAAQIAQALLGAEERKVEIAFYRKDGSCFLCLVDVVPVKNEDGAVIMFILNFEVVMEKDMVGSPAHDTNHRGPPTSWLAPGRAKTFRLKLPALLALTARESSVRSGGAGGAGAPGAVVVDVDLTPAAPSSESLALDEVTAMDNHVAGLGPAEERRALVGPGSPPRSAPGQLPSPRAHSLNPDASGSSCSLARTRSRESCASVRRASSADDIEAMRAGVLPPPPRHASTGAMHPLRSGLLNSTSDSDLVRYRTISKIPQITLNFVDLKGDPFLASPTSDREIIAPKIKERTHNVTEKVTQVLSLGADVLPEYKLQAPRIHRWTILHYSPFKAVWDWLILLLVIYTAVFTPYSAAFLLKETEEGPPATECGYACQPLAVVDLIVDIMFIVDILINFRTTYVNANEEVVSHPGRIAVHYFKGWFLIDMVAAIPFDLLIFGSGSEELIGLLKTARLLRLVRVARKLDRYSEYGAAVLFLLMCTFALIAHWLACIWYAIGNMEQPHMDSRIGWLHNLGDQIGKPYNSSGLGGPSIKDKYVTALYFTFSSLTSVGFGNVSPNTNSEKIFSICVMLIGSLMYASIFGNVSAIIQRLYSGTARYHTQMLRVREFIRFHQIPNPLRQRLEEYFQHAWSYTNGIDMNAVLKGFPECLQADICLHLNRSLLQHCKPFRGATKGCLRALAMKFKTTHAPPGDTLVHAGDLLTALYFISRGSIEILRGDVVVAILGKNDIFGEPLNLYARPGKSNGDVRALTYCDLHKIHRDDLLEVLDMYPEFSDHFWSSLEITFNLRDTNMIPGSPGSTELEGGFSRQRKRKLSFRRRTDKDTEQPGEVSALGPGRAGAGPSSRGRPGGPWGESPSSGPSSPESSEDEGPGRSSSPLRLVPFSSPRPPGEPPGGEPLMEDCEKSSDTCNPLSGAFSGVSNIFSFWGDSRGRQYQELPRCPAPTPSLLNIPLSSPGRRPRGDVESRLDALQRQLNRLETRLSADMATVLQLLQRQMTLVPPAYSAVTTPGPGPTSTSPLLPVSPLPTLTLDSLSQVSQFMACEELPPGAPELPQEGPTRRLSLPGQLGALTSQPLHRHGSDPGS
Chain of Cytochrome P450 3A4 (P08684 whole entry): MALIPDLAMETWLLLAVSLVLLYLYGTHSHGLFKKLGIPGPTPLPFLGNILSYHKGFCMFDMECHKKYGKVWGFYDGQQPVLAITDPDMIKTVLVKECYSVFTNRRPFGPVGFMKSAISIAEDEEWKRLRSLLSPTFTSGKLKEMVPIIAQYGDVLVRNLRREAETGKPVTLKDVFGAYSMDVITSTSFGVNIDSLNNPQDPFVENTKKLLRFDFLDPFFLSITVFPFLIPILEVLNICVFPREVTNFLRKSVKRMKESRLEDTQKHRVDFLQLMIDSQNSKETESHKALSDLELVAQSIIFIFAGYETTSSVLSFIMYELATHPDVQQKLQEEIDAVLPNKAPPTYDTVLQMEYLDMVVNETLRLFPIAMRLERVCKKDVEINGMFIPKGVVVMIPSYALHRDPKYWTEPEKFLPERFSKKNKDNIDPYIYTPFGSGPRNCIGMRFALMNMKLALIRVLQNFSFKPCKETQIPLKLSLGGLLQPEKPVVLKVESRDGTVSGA

`COc1ccc2c(=O)c3c(-c4nccs4)[nH]c(Cc4ccc5c(c4)OCO5)c3oc2c1` showed a pIC50 [1] of 8.58.
`O=c1c2cc(F)cc(F)c2oc2c(Cc3ccc4c(c3)OCO4)[nH]c(-c3nccs3)c12` gave a pIC50 [1] of 8.79.
Compound `O=c1c2ccc(F)cc2oc2c(Cc3ccc4c(c3)OCO4)[nH]c(-c3nccs3)c12` has a pIC50 [1] of 8.62.
`CCCc1nn(C)c2c(=O)[nH]c(-c3cc(S(=O)(=O)N4CCN(C)CC4)ccc3OCC)nc12.O=C(O)CC(O)(CC(=O)O)C(=O)O` [SILDENAFIL CITRATE] showed an Activity (Rattus norvegicus [2]) of 20.86 mmHg.
Compound `COCCNc1cc(O)c2c(=O)c3c(-c4nccs4)[nH]c(Cc4ccc5c(c4)OCO5)c3oc2c1` has a CLint scaled at 0.5 µM [3] of 8.17 to 9.89 L/h/kg, a pIC50 [4] of 7.37 and a pIC50 [5] of under 4.52. The Intrinsic clearance (CLint) [6] was 75.6 to 92 µL/min/mg, the pIC50 (Cytochrome P450 3A4) was under 5.00 and the Activity (Rattus norvegicus [7]) was “Active”. The pIC50 [8] was 6.97, the Activity (Mus musculus) was “Non-Toxic” and the pIC50 [9] was 7.34. The pIC50 (Cytochrome P450 1A2) was under 5.00, the pIC50 [10] was 7.41 and the pIC50 (Cytochrome P450 2C9) was 6.87. It also gave a fraction unbound at 4 h, 1 µM [11] of 0.023, a K [12] of 0.0378 to 0.046 and an Activity (Rattus norvegicus [13]) of 19.94 mmHg. For the same compound, the pIC50 [14] was 8.92, the Activity (Rattus norvegicus [15]) was “Active” and the pIC50 (Cytochrome P450 2B6) was under 5.00. It also gave a half-life at 0.5 µM [16] of 15.1 to 18.3 min.
Compound `O=c1c2cc(Br)ccc2oc2c(Cc3ccc4c(c3)OCO4)[nH]c(-c3nccs3)c12` has a pIC50 [1] of 8.42.
`O=c1c2cc(F)ccc2oc2c(Cc3ccc4c(c3)OCO4)[nH]c(-c3nccs3)c12` gave a pIC50 [1] of 8.39.
In the case of `CN1CC(=O)N2[C@H](c3ccc4c(c3)OCO4)c3[nH]c4ccccc4c3C[C@@H]2C1=O`, the Ratio IC50 (Homo sapiens) was 20.
For `CCCc1nn(C)c2c(=O)[nH]c(-c3cc(S(=O)(=O)N4CCN(C)CC4)ccc3OCC)nc12` [listing 1 of 2 here], the Activity (Rattus norvegicus [17]) was “Active” and the Activity (Rattus norvegicus [18]) was “Active”.
For `O=c1c2c(F)cccc2oc2c(Cc3ccc4c(c3)OCO4)[nH]c(-c3nccs3)c12`, the CLint scaled at 0.5 µM [3] was 15.7 L/h/kg, the “Intrinsic clearance (CLint)” value [6] was 145.6 µL/min/mg and the hepatic extraction ratio at 0.5 µM [19] was 0.83. It also gave a pIC50 [1] of 8.85, a K [12] of 0.0728 and a half-life at 0.5 µM [16] of 9.52 min.
In the case of `CN1CCN(CCNc2cc(O)c3c(=O)c4c(-c5nccs5)[nH]c(Cc5ccc6c(c5)OCO6)c4oc3c2)CC1`, the CLint scaled at 0.5 µM [3] was 28.3 L/h/kg, the “Intrinsic clearance (CLint)” value [6] was 263.4 µL/min/mg and the hepatic extraction ratio at 0.5 µM [19] was 0.9. It also gave a pIC50 [1] of 9.41, a K [12] of 0.1317 and a half-life at 0.5 µM [16] of 5.26 min.
Work on `O=c1c2cc(Cl)cc(Br)c2oc2c(Cc3ccc4c(c3)OCO4)[nH]c(-c3nccs3)c12` yielded a pIC50 [1] of 8.52.
Work on `O=c1c2c(O)cc(NCCN3CCOCC3)cc2oc2c(Cc3ccc4c(c3)OCO4)[nH]c(-c3nccs3)c12` yielded a pIC50 [1] of 9.10.
In the case of `CNc1cc(O)c2c(=O)c3c(-c4nccs4)[nH]c(Cc4ccc5c(c4)OCO5)c3oc2c1`, the pIC50 [1] was 9.28.
In the case of `COc1c(Cl)ccc2oc3c(Cc4ccc5c(c4)OCO5)[nH]c(-c4nccs4)c3c(=O)c12`, the pIC50 [1] was 8.17.
With `CCCc1nn(C)c2c(=O)[nH]c(-c3cc(S(=O)(=O)N4CCN(C)CC4)ccc3OCC)nc12` [listing 2 of 2 here] the CLint scaled at 0.5 µM [3] was 27.8 L/h/kg, the “Intrinsic clearance (CLint)” value [6] was 258.2 µL/min/mg and the K [12] was 0.1291. For the same compound, the half-life at 0.5 µM [16] was 5.37 min.
`O=c1c2cc(Cl)ccc2oc2c(Cc3ccc4c(c3)OCO4)[nH]c(-c3nccs3)c12` showed a pIC50 [1] of 8.02.
Compound `O=c1c2c(F)cc(Br)cc2oc2c(Cc3ccc4c(c3)OCO4)[nH]c(-c3nccs3)c12` has a pIC50 [1] of 8.63.
For `O=c1c2ccc(Cl)cc2oc2c(Cc3ccc4c(c3)OCO4)[nH]c(-c3nccs3)c12`, the pIC50 [1] was 8.58.
`COc1cccc2oc3c(Cc4ccc5c(c4)OCO5)[nH]c(-c4nccs4)c3c(=O)c12` showed a pIC50 [1] of 8.36.
`O=c1c2c(O)cccc2oc2c(Cc3ccc4c(c3)OCO4)[nH]c(-c3nccs3)c12` gave a pIC50 [1] of 8.98.
For `O=c1c2cccc(Cl)c2oc2c(Cc3ccc4c(c3)OCO4)[nH]c(-c3nccs3)c12`, the pIC50 [1] was 8.68.
With `O=c1c2ccc(Br)cc2oc2c(Cc3ccc4c(c3)OCO4)[nH]c(-c3nccs3)c12` the pIC50 [1] was 8.80.
